Reference: ChEMBL document CHEMBL1126930, “New analogues of N-(2-aminoethyl)-4-chlorobenzamide (Ro 16-6491). Some of the most potent monoamine oxidase-B inactivators” (J Med Chem, 1993)

Experiment: Inhibition of mitochondrial Monoamine oxidase-B purified from bovine liver
Method in brief: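 MAO-B purified from bovine liver mitochondria. Enzyme preincubated 20 min with various inactivator concentrations. 10 μL aliquots then assayed for remaining activity in 490 μL of 1 mM benzylamine hydrochloride in 50 mM Tris-HCl, pH 9.0. IC50 extrapolated from plots of percent activity remaining versus inhibitor concentration. Duplicate runs varied by 0–5%.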

Row | Structure (SMILES) | IC50
1 | NCCNC(=O)c1ccccc1Cl | 490 nM
2 | NCCNC(=O)c1ccccc1 | 250 nM
3 | NCCNC(=O)c1ccccc1F | 160 nM
4 | NCCNC(=O)c1ccccc1Br | 1200 nM
5 | NCCNC(=O)c1ccc([N+](=O)[O-])cc1 | 48200 nM
6 | NCCNC(=O)c1cccc(Cl)c1 | 120 nM
7 | NCCNC(=O)c1cccc(F)c1 | 200 nM
8 | NCCNC(=O)c1ccccc1I | 61500 nM
9 | NCCNC(=O)c1ccccc1[N+](=O)[O-] | 2170 nM
10 | NCCNC(=O)c1cccc([N+](=O)[O-])c1 | 60 nM
11 | NCCNC(=O)c1ccc(I)cc1 | 170 nM

Now those with a lower IC50, led by results:

Row | IC50 | Structure (SMILES)
12 | 37 nM | NCCNC(=O)c1cccc(I)c1
13 | 45 nM | NCCNC(=O)c1ccc(Cl)cc1
14 | 42 nM | NCCNC(=O)c1ccc(Br)cc1
15 | 30 nM | NCCNC(=O)c1ccc(Cl)cn1 [LAZABEMIDE]
16 | 56 nM | NCCNC(=O)c1ccc(F)cc1
17 | 52 nM | NCCNC(=O)c1cccc(Br)c1
